Laboratory results reported in the RNAGym collection of RNA variant scans (doi:10.1126/science.aae0568).
This sample holds only a part of the variants without activity.

B1: tRNA (parent)
chain: GUUCCGUUGGCGUAAUGGUAACGCGUCUCCCUCCUAAGGAGAAGACUGCGGGUUCGAGUCCCGUACGGAACG

Variants of: B1
Experiment: yeast fitness relative to wild type (ratio to wild type); higher = fitter; tRNA-Arg(CCU), competitive growth, 37 C, YPD
In short: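 Gene amplicons from the start population and from each of six end populations were read by 100-nucleotide paired-end sequencing. Those end populations came from pooled Saccharomyces cerevisiae strains carrying tRNA-Arg(CCU) gene variants at the native locus, competed in YPD at 37°C for 24 hours. Fitness relative to wild type was worked out from changes in genotype frequencies. Genotypes needed ≥ 100 starting reads, and estimates < 0.5 were set to 0.5.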
With A21G U32C U59G C66U A70C the yeast fitness was 0.703.
In the case of A21G U32G G41C, the yeast fitness is reported as ≤ 0.5.
Variant A21G U35A has a yeast fitness of 0.674.
With A21G U35A A43U U59C the yeast fitness was ≤ 0.5.
With A21G U35A C55U A65G the yeast fitness was ≤ 0.5.
With A21G U35C the yeast fitness was 0.728.
In the case of A21G U35C G63C, the yeast fitness is reported as 0.536.
For A21G U47A, the yeast fitness was 0.822.
For A21G U47A G48A A65U, the yeast fitness was ≤ 0.5.
For A21G U47C, the yeast fitness was 0.921.
In the case of A21G U47C A65C, the yeast fitness is reported as 0.63.
A21G U53A A57U gave a yeast fitness of 0.516.
With A21G U53C A57C A69U the yeast fitness was 0.597.
A21G U53G showed a yeast fitness of 0.647.
With A21G U54A the yeast fitness was 0.575.
For A21G U54A C62U A65G G68A, the yeast fitness was ≤ 0.5.
For A21G U54C, the yeast fitness was 0.937.
For A21G U54G, the yeast fitness was 0.575.
A21G U59A gave a yeast fitness of 0.835.
Variant A21G U59G U64C A65U has a yeast fitness of 0.586.
With A21G U64C the yeast fitness was 0.864.
In the case of A21U, the yeast fitness is reported as 0.861.
In the case of A21U A36C A45C G48A C55A, the yeast fitness is reported as ≤ 0.5.
With A21U A36C G38C the yeast fitness was ≤ 0.5.
In the case of A21U A36C G56C, the yeast fitness is reported as ≤ 0.5.
For A21U A36G A40C A69U, the yeast fitness was ≤ 0.5.
With A21U A36G A43U U64A the yeast fitness was ≤ 0.5.
In the case of A21U A36G A45C, the yeast fitness is reported as 0.581.
Work on A21U A36G U47C U59A yielded a yeast fitness of 0.729.
Work on A21U A36U yielded a yeast fitness of 0.592.
A21U A36U A45U A65U A70U gave a yeast fitness of 0.624.
A21U A36U C49U G52C C62A G67A gave a yeast fitness of 0.616.
A21U A37G showed a yeast fitness of 0.664.
A21U A37U A43C C61U A70G showed a yeast fitness of 0.517.
Work on A21U A37U A45C G51A G67A yielded a yeast fitness of 0.67.
A21U A37U A65C gave a yeast fitness of 0.672.
For A21U A37U A65C C66U, the yeast fitness was ≤ 0.5.
For A21U A40C A57C A70U, the yeast fitness was ≤ 0.5.
With A21U A40C G56A the yeast fitness was ≤ 0.5.
Work on A21U A40C G58C A65C C66G yielded a yeast fitness of 0.523.
With A21U A40C U59C C62U G67U the yeast fitness was ≤ 0.5.
With A21U A40G the yeast fitness was 0.633.
With A21U A40G C49G the yeast fitness was ≤ 0.5.
A21U A40G G67A gave a yeast fitness of 0.553.
A21U A40U A69C showed a yeast fitness of 0.574.
Variant A21U A40U A70U has a yeast fitness of 0.657.
In the case of A21U A42C, the yeast fitness is reported as 0.741.
With A21U A42G C55U the yeast fitness was 0.601.
In the case of A21U A42G C60A, the yeast fitness is reported as ≤ 0.5.
In the case of A21U A43C, the yeast fitness is reported as 0.974.
With A21U A43C A45U C49G C61U the yeast fitness was 0.56.
With A21U A43U G63A the yeast fitness was ≤ 0.5.
With A21U A45C the yeast fitness was 0.913.
In the case of A21U A45G C62G, the yeast fitness is reported as 0.996.
For A21U A45U G52A, the yeast fitness was ≤ 0.5.
With A21U A45U G67C the yeast fitness was 0.598.
A21U A57C gave a yeast fitness of 0.619.
A21U A57C G67A gave a yeast fitness of 0.556.
A21U A57G gave a yeast fitness of 0.882.
With A21U A57U C61G the yeast fitness was ≤ 0.5.
With A21U A57U G68C the yeast fitness was ≤ 0.5.
With A21U A65G the yeast fitness was 0.942.
Variant A21U A69G has a yeast fitness of 0.826.
In the case of A21U A69U, the yeast fitness is reported as 0.686.
A21U A70G gave a yeast fitness of 0.786.
For A21U C22A G38C A45U, the yeast fitness was ≤ 0.5.
With A21U C22A G50C G67A the yeast fitness was ≤ 0.5.
A21U C22G showed a yeast fitness of 1.01.
With A21U C22G C31U U54A C55U the yeast fitness was ≤ 0.5.
Variant A21U C22G C33U has a yeast fitness of 0.572.
In the case of A21U C22G C33U G68A, the yeast fitness is reported as ≤ 0.5.
For A21U C22G C55A, the yeast fitness was ≤ 0.5.
For A21U C22G C60G G68A, the yeast fitness was ≤ 0.5.
With A21U C22G G51C the yeast fitness was ≤ 0.5.
Work on A21U C22U yielded a yeast fitness of 0.546.
In the case of A21U C22U A36G C49A, the yeast fitness is reported as ≤ 0.5.
With A21U C22U A37G G44A A45C C46A C55U U59G U64C the yeast fitness was ≤ 0.5.
With A21U C22U A43C C49A the yeast fitness was 0.595.
With A21U C22U C30G C55A the yeast fitness was ≤ 0.5.
For A21U C22U C49A, the yeast fitness was 0.56.
For A21U C22U C49A G67A, the yeast fitness was ≤ 0.5.
With A21U C22U C55U the yeast fitness was ≤ 0.5.
A21U C22U G25A A57C G68U A69C gave a yeast fitness of 0.599.
For A21U C22U G25A C49A, the yeast fitness was ≤ 0.5.
In the case of A21U C22U G39A C46U C62U, the yeast fitness is reported as ≤ 0.5.
With A21U C22U G48A A57U the yeast fitness was ≤ 0.5.
In the case of A21U C22U U32A C49G, the yeast fitness is reported as ≤ 0.5.
With A21U C22U U32A G39A G51A A65U the yeast fitness was ≤ 0.5.
With A21U C24A the yeast fitness was 0.578.
Variant A21U C24A A37U G48C has a yeast fitness of 0.534.
In the case of A21U C24A A43C G48A A69C, the yeast fitness is reported as ≤ 0.5.
For A21U C24A A45U C62A A69C, the yeast fitness was ≤ 0.5.
With A21U C24A A45U C62U the yeast fitness was ≤ 0.5.
For A21U C24A A69C, the yeast fitness was ≤ 0.5.
With A21U C24A A69G the yeast fitness was ≤ 0.5.
In the case of A21U C24A C27A U32C U64A, the yeast fitness is reported as ≤ 0.5.
In the case of A21U C24A C30A C31G A43U U54G C62G, the yeast fitness is reported as ≤ 0.5.
With A21U C24G the yeast fitness was ≤ 0.5.
With A21U C24G C29G C49U the yeast fitness was ≤ 0.5.
For A21U C24G U47A, the yeast fitness was ≤ 0.5.
A21U C24U showed a yeast fitness of 0.703.
For A21U C24U C27A A37C A40U, the yeast fitness was ≤ 0.5.
In the case of A21U C24U C27A A37C A40U C49G, the yeast fitness is reported as ≤ 0.5.
A21U C24U C27A A37C A40U G67C showed a yeast fitness of 0.54.
With A21U C24U C27A U35C A37C A40U G67C the yeast fitness was ≤ 0.5.
In the case of A21U C24U C61U C66U, the yeast fitness is reported as ≤ 0.5.
In the case of A21U C24U C66U, the yeast fitness is reported as ≤ 0.5.
In the case of A21U C24U G56A, the yeast fitness is reported as 0.635.
For A21U C24U G56C G63A U64C G67C, the yeast fitness was ≤ 0.5.
For A21U C27A, the yeast fitness was 0.583.
With A21U C27A G50C G52C G67C the yeast fitness was ≤ 0.5.
In the case of A21U C27G A40G, the yeast fitness is reported as ≤ 0.5.
With A21U C27G A43U the yeast fitness was ≤ 0.5.
In the case of A21U C27G A45C, the yeast fitness is reported as ≤ 0.5.
A21U C27G C30A gave a yeast fitness of 0.514.
With A21U C27G C30A G67A the yeast fitness was ≤ 0.5.
For A21U C27G C31A C46A G56C, the yeast fitness was ≤ 0.5.
In the case of A21U C27G C33G C60G, the yeast fitness is reported as 0.52.
For A21U C27G C33U C34A C61U, the yeast fitness was ≤ 0.5.
For A21U C27G C61U, the yeast fitness was ≤ 0.5.
In the case of A21U C27U A37U C60G, the yeast fitness is reported as ≤ 0.5.
In the case of A21U C27U U53C, the yeast fitness is reported as ≤ 0.5.
With A21U C29A A36G G58A C66U the yeast fitness was ≤ 0.5.
For A21U C29G A57U A65C, the yeast fitness was ≤ 0.5.
A21U C29G C31G A43U gave a yeast fitness of 0.574.
A21U C29G C31G A43U C60U gave a yeast fitness of 0.586.
For A21U C29G C31G A43U G58A U59C, the yeast fitness was ≤ 0.5.
In the case of A21U C29G C49G A70U, the yeast fitness is reported as ≤ 0.5.
For A21U C29G G58A, the yeast fitness was ≤ 0.5.
A21U C29G G58C showed a yeast fitness of 0.502.
For A21U C29G U35G G41C, the yeast fitness was ≤ 0.5.
With A21U C29U A37U C66U the yeast fitness was ≤ 0.5.
For A21U C29U A69G, the yeast fitness was ≤ 0.5.
Work on A21U C30A A69U yielded a yeast fitness of 0.815.
In the case of A21U C30A U35C A40G, the yeast fitness is reported as ≤ 0.5.
Work on A21U C30G yielded a yeast fitness of 0.54.
Variant A21U C30G A70U has a yeast fitness of 0.677.
With A21U C30G C34U G52A A65C A69U the yeast fitness was ≤ 0.5.
With A21U C30G C61U the yeast fitness was ≤ 0.5.
For A21U C30G G41A A43C C55A, the yeast fitness was ≤ 0.5.
With A21U C30U G39C A43G C46G U54A C62G the yeast fitness was ≤ 0.5.
For A21U C30U G48A G67C A69U, the yeast fitness was ≤ 0.5.
In the case of A21U C30U U32A, the yeast fitness is reported as ≤ 0.5.
For A21U C30U U32A G63C, the yeast fitness was ≤ 0.5.
A21U C31A G39C C61A showed a yeast fitness of 0.579.
For A21U C31A G39C C62G G68A, the yeast fitness was ≤ 0.5.
Variant A21U C31G C33G C60A has a yeast fitness of 0.543.
A21U C31U showed a yeast fitness of 0.717.
In the case of A21U C31U G52A, the yeast fitness is reported as 0.602.
A21U C31U G52A A69G gave a yeast fitness of 0.706.
In the case of A21U C31U U54G, the yeast fitness is reported as ≤ 0.5.
In the case of A21U C33A C34G G51C, the yeast fitness is reported as ≤ 0.5.
With A21U C33A G39C G41C G44C A69C the yeast fitness was ≤ 0.5.
In the case of A21U C33G, the yeast fitness is reported as 0.731.
With A21U C33G G41C the yeast fitness was ≤ 0.5.
With A21U C33G G58A C66U the yeast fitness was ≤ 0.5.
In the case of A21U C33U, the yeast fitness is reported as 0.732.
With A21U C33U A43U C49G G50C C61U C66U the yeast fitness was ≤ 0.5.
For A21U C33U A57C, the yeast fitness was ≤ 0.5.
For A21U C33U A57U U59C, the yeast fitness was 0.639.
A21U C33U A57U U59C C66U gave a yeast fitness of 0.538.
With A21U C33U C49A C55U the yeast fitness was ≤ 0.5.
For A21U C33U G38A A45U U53A C62U G63C, the yeast fitness was ≤ 0.5.
With A21U C33U U59A the yeast fitness was ≤ 0.5.
For A21U C34G C60G, the yeast fitness was ≤ 0.5.
With A21U C34G G39A A57G C61U the yeast fitness was ≤ 0.5.
With A21U C34G G39A C55U the yeast fitness was ≤ 0.5.
